Data on eight molecules can be found in ChEMBL document CHEMBL4732217, “Design, synthesis, biological evaluation, and docking studies of novel (imidazol-5-yl)pyrimidine-based derivatives as dual BRAF/p38α inhibitors” (Eur J Med Chem, 2021).

Some results are limits rather than exact numbers.

The target of assay [1] is T1, Mitogen-activated protein kinase 14 (Homo sapiens, UniProt Q16539). The experiment in a line: Inhibition of p38 alpha (unknown origin) at 10 uM using Ser/Thr 15 as substrate incubated for 1 hr in presence of ATP by Z'-Lyte assay relative to control. The method in brief:
(§1)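 Run by a commercial kinase profiling service at 100 µM ATP. Single-point screening was followed by 5-point titration (1 nM, 10 nM, 100 nM, 1 µM, 10 µM) for IC50.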

The subject of assay [2] is LOX IMVI. The experiment in a line: cells. The class given is functional, cell-based. To be noted: Homo sapiens, 24 h.
Assay [3] has as its system Serine/threonine-protein kinase B-raf (Homo sapiens), P15056 [V600E]. Description: Inhibition of BRAF V600E mutant (unknown origin) at 10 uM using Ser/Thr 03 as substrate after 1 hr in presence of ATP by Z'-LYTE assay relative to control. An outline of the steps:
as §1

Assay [4] can be described thus: Cytotoxicity against human IOSE-80PC cells assessed as reduction in cell viability incubated for 24 hrs by MTT assay. The class given is cell-based, IOSE80pc. An outline of the steps: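 Human ovarian epithelial IOSE-80PC cells grown in RPMI 1640 with FBS and penicillin-streptomycin, seeded at 1 × 10⁵/mL, exposed to a range of compound concentrations in 5-dose mode. Viability read by MTT; IC50 derived.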

Assay [5] can be described thus: Selectivity index, ratio of IC50 for human IOSE-80PC cells to IC50 for human LOX IMVI cells. An outline of the steps: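 IC50 against IOSE-80PC normal ovarian epithelial cells (MTT, 5-dose) divided by IC50 against LOX-IMVI melanoma cells (MTT, 24 h compound exposure, means of duplicate experiments ± S.D.).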
The target of assay [6] is T2, Serine/threonine-protein kinase B-raf (Homo sapiens, UniProt P15056, V600E). The experiment in a line: Inhibition of BRAF V600E mutant (unknown origin) using Ser/Thr 03 as substrate after 1 hr in presence of ATP by Z'-LYTE assay.
Assay [7] in a line: Inhibition of LPS stimulated TNF-alpha production in mouse RAW264.7 macrophages preincubated for 1 hr followed by LPS stimulation and measured after 24 hrs by EIA. The class given is functional. The method in brief:
(§2)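 RAW 264.7 macrophages plated at 2 × 10⁵ cells per well and left overnight. Pretreated 1 h with compound, then stimulated 24 h with lipopolysaccharide. TNF-α in culture supernatant measured by EIA. BAY 11-7082 reference tested at 0.5, 1.0, 5.0 and 10.0 µM. Values are means ± S.D.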

Assay [8] has as its system Serine/threonine-protein kinase B-raf (Homo sapiens), P15056 [V600E]. The experiment in a line: Potency index, ratio of staurosporine IC50 to compound IC50 for inhibition of BRAF V600E mutant (unknown origin).
The target of assay [9] is T1, Mitogen-activated protein kinase 14. The experiment in a line: Potency index, ratio of PP2 IC50 to compound IC50 for inhibition of P38 alpha (unknown origin).
Assay [10] can be described thus: Inhibition of LPS stimulated TNF-alpha production in mouse RAW264.7 macrophages at 10 uM preincubated for 1 hr followed by LPS stimulation and measured after 24 hrs by EIA relative to control. The class given is functional. To be noted: time 25 hrs. An outline of the steps:
as §2

Assay [11] concerns RAW264.7. The experiment in a line: Potency index, ratio of BAY 11-7082 IC50 to compound IC50 for inhibition of LPS stimulated TNF-alpha production in mouse RAW264.7 macrophages. The class given is functional.
Assay [12] is described as follows: Inhibition of LPS stimulated TNF-alpha production in mouse RAW264.7 macrophages at 1 uM preincubated for 1 hr followed by LPS stimulation and measured after 24 hrs by EIA relative to control. The class given is functional. The following applies: time 25 hrs. The method in brief: as §2
In assay [13] the target is T1, Mitogen-activated protein kinase 14. Description: Inhibition of p38 alpha (unknown origin) using Ser/Thr 15 as substrate incubated for 1 hr in presence of ATP by Z'-Lyte assay.
The target of assay [14] is T2, Serine/threonine-protein kinase B-raf. Description: Inhibition of BRAF V600E mutant (unknown origin) preincubated for 20 mins followed by 33P-ATP addition and measured after 2 hrs by HotSpot kinase assay.

T2 sequence (P15056 2-766 V600E limits assumed): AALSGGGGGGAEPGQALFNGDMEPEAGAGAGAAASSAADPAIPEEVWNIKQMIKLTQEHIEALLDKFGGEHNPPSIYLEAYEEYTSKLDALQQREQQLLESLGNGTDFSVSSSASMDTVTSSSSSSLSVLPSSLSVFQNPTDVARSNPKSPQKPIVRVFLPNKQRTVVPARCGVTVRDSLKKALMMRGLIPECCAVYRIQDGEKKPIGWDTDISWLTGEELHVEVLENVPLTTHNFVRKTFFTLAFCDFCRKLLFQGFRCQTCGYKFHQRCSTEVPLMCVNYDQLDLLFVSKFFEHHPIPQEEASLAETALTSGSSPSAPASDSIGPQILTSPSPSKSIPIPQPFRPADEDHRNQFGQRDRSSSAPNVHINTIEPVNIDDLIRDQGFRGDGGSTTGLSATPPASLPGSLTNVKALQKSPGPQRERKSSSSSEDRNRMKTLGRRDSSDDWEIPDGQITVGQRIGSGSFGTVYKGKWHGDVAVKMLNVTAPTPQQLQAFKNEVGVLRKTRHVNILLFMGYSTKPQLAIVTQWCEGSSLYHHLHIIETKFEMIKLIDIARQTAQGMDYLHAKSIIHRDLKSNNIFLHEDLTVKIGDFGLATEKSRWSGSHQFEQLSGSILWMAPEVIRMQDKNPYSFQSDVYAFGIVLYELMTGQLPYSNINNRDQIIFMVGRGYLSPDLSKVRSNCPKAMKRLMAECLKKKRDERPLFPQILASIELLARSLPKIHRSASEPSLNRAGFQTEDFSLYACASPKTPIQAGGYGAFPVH
Serine/threonine-protein kinase B-raf (Homo sapiens), P15056 [V600E], sequence (P15056 whole entry V600E): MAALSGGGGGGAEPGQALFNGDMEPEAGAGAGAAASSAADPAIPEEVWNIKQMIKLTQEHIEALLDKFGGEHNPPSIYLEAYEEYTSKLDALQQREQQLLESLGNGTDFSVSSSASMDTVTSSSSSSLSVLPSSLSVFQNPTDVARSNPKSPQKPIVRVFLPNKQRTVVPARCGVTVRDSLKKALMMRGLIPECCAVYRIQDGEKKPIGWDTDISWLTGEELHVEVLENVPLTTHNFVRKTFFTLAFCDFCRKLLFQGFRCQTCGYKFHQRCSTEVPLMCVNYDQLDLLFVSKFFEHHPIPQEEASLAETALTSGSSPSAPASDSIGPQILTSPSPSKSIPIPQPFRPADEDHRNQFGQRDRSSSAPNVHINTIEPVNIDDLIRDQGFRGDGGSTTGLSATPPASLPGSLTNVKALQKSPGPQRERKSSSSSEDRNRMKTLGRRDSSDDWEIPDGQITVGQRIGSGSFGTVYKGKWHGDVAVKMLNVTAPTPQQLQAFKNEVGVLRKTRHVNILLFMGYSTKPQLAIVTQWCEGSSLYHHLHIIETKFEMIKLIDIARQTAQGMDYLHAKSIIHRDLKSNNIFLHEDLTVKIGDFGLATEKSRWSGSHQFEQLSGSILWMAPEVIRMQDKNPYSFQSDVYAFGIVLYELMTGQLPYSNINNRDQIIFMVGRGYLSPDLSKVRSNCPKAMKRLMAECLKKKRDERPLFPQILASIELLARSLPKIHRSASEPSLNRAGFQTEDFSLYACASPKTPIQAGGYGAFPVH
T1 sequence (Q16539 whole entry): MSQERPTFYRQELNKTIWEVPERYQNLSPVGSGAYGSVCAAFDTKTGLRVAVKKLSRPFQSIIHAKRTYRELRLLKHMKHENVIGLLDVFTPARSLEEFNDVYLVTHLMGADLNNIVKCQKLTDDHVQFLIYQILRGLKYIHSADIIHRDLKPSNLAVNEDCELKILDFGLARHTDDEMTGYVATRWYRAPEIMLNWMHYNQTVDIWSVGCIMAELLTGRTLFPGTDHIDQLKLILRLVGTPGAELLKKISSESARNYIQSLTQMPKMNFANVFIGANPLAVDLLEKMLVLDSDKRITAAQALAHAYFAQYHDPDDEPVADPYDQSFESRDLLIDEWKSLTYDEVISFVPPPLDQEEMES

Take `O=S(=O)(NCCCNc1nccc(-c2[nH]c(-c3ccccc3)nc2-c2ccc(F)c(O)c2)n1)c1ccc(C(F)(F)F)cc1`: the inhibition amounted to 65.4% in [1] and 98.4% in [3]. Moreover, the half-inhibitory concentration (IC50) in assay [2] is 2450 nM; in assay [4] it was above 10000 nM. For the same molecule, the Ratio IC50 in assay [5] was above 4.08.

In the case of `O=S(=O)(NCCCNc1nccc(-c2[nH]c(-c3ccccc3)nc2-c2ccc(Cl)c(O)c2)n1)c1ccccc1`, the inhibition was 82.2% in [1] and 99.4% in [3]. The IC50 was 2630 nM in [2], 4.25 nM in assay [6] and above 10000 nM in [4]. Moreover, the Ratio IC50 in assay [5] was above 3.8.

As for `O=S(=O)(NCCCNc1nccc(-c2[nH]c(-c3ccccc3)nc2-c2ccc(Cl)c(O)c2)n1)c1ccc(F)cc1`, the values for the inhibition in assay [1] and in [3] were 85.5% and 97.1%, respectively. Besides, the IC50 in assay [2] is 2300 nM; in assay [4], above 10000 nM. The Ratio IC50 in assay [5] was above 4.35.

Molecule `Cc1ccc(S(=O)(=O)/C=C/C#N)cc1` had an IC50 in assay [7] of 5180 nM.

Turning to `COc1cc(-c2nc(-c3ccccc3)[nH]c2-c2ccnc(NCCCNS(=O)(=O)c3ccc(C(F)(F)F)cc3)n2)ccc1Cl`, the results for the inhibition in [1] and in assay [3] were 18.9% and 55.9%, respectively. Also, the results for the IC50 in assay [2] and in assay [4] were 1780 nM and above 10000 nM, respectively. Also, the Ratio IC50 in assay [5] is above 5.62.

On to `O=S(=O)(NCCCNc1nccc(-c2[nH]c(-c3ccccc3)nc2-c2ccc(F)c(O)c2)n1)c1ccc(O)cc1`, for which the inhibition was determined as 92.8% in assay [1] and 101% in assay [3]. For the same molecule, the Ratio IC50 is 12.7 in assay [8], 49.8 in [9] and 53.8 in assay [11]. For the same molecule, the IC50 is 13900 nM in assay [2], 96.3 nM in [7], 2.49 nM in assay [6] and 85 nM in assay [13]. The inhibition at 10 µM in [10] came out at 96.4%. Further, the inhibition at 1 µM in assay [12] came to 85.2%.

For the molecule `COc1cc(-c2nc(-c3ccccc3)[nH]c2-c2ccnc(NCCCNS(=O)(=O)c3cccc(F)c3)n2)ccc1F`, the inhibition in assay [1] was 82.7%; in assay [3], 72.5%. Moreover, the IC50 in assay [2] was 900 nM; in assay [4] it was above 10000 nM. For the same molecule, the Ratio IC50 in assay [5] was above 11.1.

As for `O=S(=O)(NCCNc1cc(-c2[nH]c(-c3ccccc3)nc2-c2cccc(O)c2)ccn1)c1ccc(O)cc1`, in assay [14], half-maximal inhibition (IC50) was put at 32 nM.

Usually inhibition stands for the drop in the measured response relative to a control, in per cent. One may read the IC50 as the point on the concentration scale where inhibition reaches its midpoint.
